Compound activity as filed in PubChem.
m5-HT2A agonist = mouse Htr2a agonists via beta-arrestin recruitment, primary screen, cell-based, luminescence | CHO-K1 mHTR2A beta-arrestin complementation; percent of 30 µM serotonin response | actives 0.66% (n = 360,000) | activation, % at 7.6 µM;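 active = activation above a run cutoff, the mean activation of all tested compounds plus 3 SD, cut at about 14% in these data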
MC4R antagonist = MC4R antagonists of cAMP signaling, primary screen, cell-based, TR-FRET, antagonist arm of biased-ligand search; Melanocortin receptor 4 (Homo sapiens), P32245; MC4R-expressing cells, MTII-stimulated cAMP, LANCE TR-FRET; inhibition, % at 6.5 µM; actives 0.48% (n = 360,000); AID 540295, 2011;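 active = inhibition above its plate's cutoff, the mean of tested wells on that plate plus 3 SD, cut at about 29% in these data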
Target sequence (P32245 whole entry, looked up): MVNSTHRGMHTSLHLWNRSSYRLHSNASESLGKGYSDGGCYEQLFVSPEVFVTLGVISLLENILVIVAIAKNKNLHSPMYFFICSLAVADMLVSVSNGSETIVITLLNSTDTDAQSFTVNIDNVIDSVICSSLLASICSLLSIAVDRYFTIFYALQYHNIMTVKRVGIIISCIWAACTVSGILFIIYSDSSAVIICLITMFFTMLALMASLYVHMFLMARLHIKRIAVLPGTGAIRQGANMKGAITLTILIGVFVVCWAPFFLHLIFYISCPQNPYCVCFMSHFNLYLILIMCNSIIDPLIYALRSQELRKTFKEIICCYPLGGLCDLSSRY
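System – human MC4R-expressing U2OS cells · Also added – Melanotan II · Dosing – one concentration, 6.5 µM nominal · Timing – 30-min compound, 1-h challenge, 1-h detection, room temperature · Measured by – Eu-cAMP/anti-cAMP TR-FRET, emission 671 nm · Replicates – singlicate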
TMEM16A act = TMEM16A chloride channel activators or potentiators, primary screen, cell-based, HTS; Anoctamin-1 (Mus musculus), Q8BHY3; HEK293 TMEM16A/YFP-H148Q/I152L, iodide quench fluorescence; active compounds read low; B-score at 10 µM; actives 0.3% (n = 340,000); AID 623877, 2012;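 active = fluorescence-ratio B-score plate-corrected deviation score at least 3 library SD below zero, with starting fluorescence score within 5 deviations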;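 note: channel opened by trigger with iodide after compound preincubation; score built on the fluorescence ratio of max minus min over baseline; more negative score means more quench and so TMEM16A activation or potentiation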
MC4R barr agon = MC4R agonists recruiting beta-arrestin, primary screen, cell-based, luminescence, agonist arm of biased-ligand search; U2OS MC4R beta-arrestin complementation; percent of melanotan II response, DMSO zero; activation, % at 8.9 µM; actives 0.98% (n = 360,000); AID 540308, 2011;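 active = activation above a per-plate cutoff, the mean activation of sample wells on that plate plus 3 SD, cut at about 8% in these data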
MIN6 prolif = inducers of MIN6 beta-cell proliferation, primary screen, ATP luminescence, uHTS; MIN6 cells proliferation, ATPlite luminescence, 48 h; cells starved in 0.2% serum; 100% = growth in 10% serum; proliferation, % at 10 µM; AID 2380, 2010; actives 0.29% (n = 330,000);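 active = compounds whose signal lies at least 3.5 SD above the mean of all wells on their plate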
TMEM16A inh = TMEM16A chloride channel inhibitors, primary screen, cell-based, HTS; Anoctamin-1 (Mus musculus), Q8BHY3; HEK293 TMEM16A/YFP iodide influx fluorescence, ionomycin; normalized B-score (activity score, 25-100; higher = stronger inhibition) at 10 µM; actives 1.2% (n = 310,000); AID 588511, 2011;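 active = ratio plate-corrected score three or more library SD toward inhibition, starting fluorescence score within five deviations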;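 note: score derived from kinetic fluorescence span divided by baseline fluorescence per well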
OPRM1 ag = OPRM1 agonists via beta-arrestin recruitment, confirmation, counter-screen for mouse HTR2A agonist project, cell-based, luminescence, single concentration; activation, % at 9.3 µM; shares compounds with m5-HT2A agonist; U2OS OPRM1 beta-arrestin PathHunter; DMSO 0%, DAMGO 9.3 µM 100%; actives 5.3% (n = 2,300);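 active = mean activation above the mean of DMSO-only wells plus 3 SD, cut at about 0.5% in these data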
Target sequence (P35372 whole entry, looked up): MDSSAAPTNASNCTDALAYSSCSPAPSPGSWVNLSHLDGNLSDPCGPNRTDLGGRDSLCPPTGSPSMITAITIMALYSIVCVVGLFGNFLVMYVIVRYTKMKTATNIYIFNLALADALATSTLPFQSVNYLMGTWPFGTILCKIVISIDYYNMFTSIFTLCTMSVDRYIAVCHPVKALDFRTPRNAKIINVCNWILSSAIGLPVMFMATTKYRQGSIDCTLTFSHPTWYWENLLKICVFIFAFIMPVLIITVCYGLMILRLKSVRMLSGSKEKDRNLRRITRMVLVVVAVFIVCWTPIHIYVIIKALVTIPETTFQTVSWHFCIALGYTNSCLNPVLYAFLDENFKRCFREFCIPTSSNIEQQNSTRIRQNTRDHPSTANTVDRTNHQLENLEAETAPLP
HTR2A ag conf = mouse HTR2A agonists, beta-arrestin recruitment, confirmation, cell-based, luminescence, CHO-K1 PathHunter, triplicate | shares compounds with m5-HT2A agonist | DMSO 0%, 30 µM serotonin 100% | activation, % at 7.6 µM | actives 19% (n = 2,300);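 active = mean activation across triplicates above the hit threshold derived in the original primary screen, cut at about 15% in these data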
Each line names hits and unclear results; the compound was inactive in the other large screens (follow-up assays come after a bar, where shown). The list is not random: actives were taken first. Their share in the collection is about 3.4%.

COc1ccc(CCN(C)C(=O)COc2ccc(C(=O)c3ccccc3)cc2)cc1OC	none
COc1ccc2cc(CN(C)C(=O)CN3C(=O)NC4(CCCC4)C3=O)ccc2c1	none (no result: TMEM16A act, MIN6 prolif, TMEM16A inh)
CC1CCC(NC(=O)CSc2nncn2C)CC1 (centres undefined)	none (no result: TMEM16A inh)
NNc1ccc([N+](=O)[O-])c2[nH][nH]c(=O)c12	none (no result: TMEM16A act, MIN6 prolif, TMEM16A inh)
CN(CC(=O)Nc1cccc(F)c1)C(=O)c1ccccc1-n1cnnn1	none (no result: TMEM16A inh)
c1ccc(Nc2nc(Nc3ccccc3)nc(N3CCNCC3)n2)cc1	m5-HT2A agonist 20.5 | OPRM1 ag inactive | HTR2A ag conf inactive
COc1ccc(S(=O)(=O)N/N=C\c2ccccc2F)cc1	m5-HT2A agonist 14.7 | OPRM1 ag inactive | HTR2A ag conf inactive
COc1ccc(-n2c(SCC(=O)Nc3cc(C(=O)O)ccc3C)nc3ccccc3c2=O)cc1Cl	m5-HT2A agonist 17 | OPRM1 ag inactive | HTR2A ag conf inactive
CCCNC(=O)c1cc2c(c(-c3cccc(-c4ccccc4F)c3)n1)[C@@H](CCO)N(C(=O)CC1CC1)C2	none (no result: MC4R antagonist, TMEM16A act, MC4R barr agon, MIN6 prolif, TMEM16A inh)
Cc1ccccc1NC(=O)Cc1nc(COC(=O)CCC(=O)c2ccccc2)cs1	none (no result: TMEM16A inh)
COCCCN1C(=O)C(=O)/C(=C(/O)c2ccc(S(=O)(=O)N3CCOCC3)cc2)C1c1ccc(C)cc1 (centres undefined)	m5-HT2A agonist 18 | OPRM1 ag inactive | HTR2A ag conf inactive
O=C(CCCCCn1c(=S)[nH]c2ccc(N3CCOCC3)cc2c1=O)NCc1ccccc1Cl	none
CC(=O)Nc1ncc(Sc2ccc([N+](=O)[O-])cc2)s1	m5-HT2A agonist 20.1 (no result: MIN6 prolif, TMEM16A inh) | OPRM1 ag inactive | HTR2A ag conf inactive
COc1cc(/C=C2/S/C(=N/S(=O)(=O)c3ccccc3)NC2=O)c([N+](=O)[O-])cc1OC	m5-HT2A agonist 18 | OPRM1 ag inactive | HTR2A ag conf inactive
Cc1ccc(C(=O)NCCN2CCC(n3c(=O)[nH]c4ccccc43)CC2)cc1F	none (no result: MC4R antagonist, TMEM16A act, MC4R barr agon, MIN6 prolif, TMEM16A inh)
CC(C)CCC[C@@H](C)[C@H]1CC[C@H]2[C@@H]3C(=O)C=C4C[C@@H](O)CC[C@]4(C)[C@H]3CC[C@]12C	none
Nc1ncnc(N)c1N=Nc1ccccc1	m5-HT2A agonist 21.1 | OPRM1 ag inactive | HTR2A ag conf inactive
O=C(/C=C/c1ccc(F)cc1)c1cc(Br)ccc1O	none
CCOC(=O)c1ccc(NC(=O)C23CCC(C)(C(=O)O2)C3(C)C)cc1 (centres undefined)	m5-HT2A agonist 18.0 | OPRM1 ag inactive | HTR2A ag conf inactive
COc1cccc(C2SCC(=O)N2c2ccc(C)cc2)c1OC (centres undefined)	none
CC(=O)c1ccc(N(CC(=O)NCCc2ccccc2)C(=O)c2csnn2)cc1	none
COc1cc(OC)c(NC(=O)c2cncn2-c2ccc(F)cc2)cc1Cl	m5-HT2A agonist 14.8 | OPRM1 ag inactive | HTR2A ag conf inactive
Cc1ccc(NC(=O)Nn2cnnc2)cc1	m5-HT2A agonist 16 | OPRM1 ag inactive | HTR2A ag conf inactive
Cc1ccc(C)c2[nH]c(=O)c(CCNC(=O)c3ccco3)cc12	m5-HT2A agonist 19 | OPRM1 ag inactive | HTR2A ag conf inactive
CCOc1nc2cnccc2n(CC(=O)Nc2c(C)cccc2CC)c1=O	none
COCC(=O)OC/C(O)=C(\C#N)c1nc2ccccc2[nH]1	none
COc1ccccc1C(=O)NC(=O)COC(=O)c1ccc([N+](=O)[O-])cc1	m5-HT2A agonist 17.7 | OPRM1 ag inactive | HTR2A ag conf inactive
Nc1nc(N)c2cc(CNc3ccc(Cl)c(Cl)c3)ccc2n1	none (no result: TMEM16A act, MIN6 prolif, TMEM16A inh)
Cc1cnc(N)nc1-c1ccccc1	m5-HT2A agonist 28.6 (no result: TMEM16A act, MIN6 prolif, TMEM16A inh) | OPRM1 ag inactive | HTR2A ag conf inactive
COc1ccc(C(=O)CSC2=C(C#N)C3(CCCCC3)C(C#N)=C(N)N2)cc1	none
COC(=O)c1sccc1S(=O)(=O)N1CCCC(N(C)CCc2ccccn2)C1 (centres undefined)	none
COc1ccc(CNCCc2ccccc2)cc1OCC(N)=O	none
Cc1cc(C)cc(OCc2ccc(C(=O)N3N=C(C(F)F)CC3(O)C(F)F)o2)c1 (centres undefined)	none
CC(=O)Nc1cc(-c2ccccc2N(C)C)cn2c(-c3ccc(S(C)(=O)=O)cc3)cnc12	none (no result: TMEM16A act, MIN6 prolif, TMEM16A inh)
Cc1ccc2c(CN3CCN(c4ccc(Cl)c(Cl)c4)CC3)cc(=O)oc2c1	m5-HT2A agonist 18 (no result: MC4R antagonist, TMEM16A act, MC4R barr agon, MIN6 prolif, TMEM16A inh) | OPRM1 ag inactive | HTR2A ag conf inactive
O=S(=O)(Nc1cc(S(=O)(=O)N2CCOCC2)ccc1N1CCOCC1)c1ccc2c(c1)OCCO2	none
O=C1CC(N2CCN(c3ccc(Cl)c(Cl)c3)CC2)C(=O)N1 (centres undefined)	m5-HT2A agonist 19 | OPRM1 ag 1.6 | HTR2A ag conf 18
OC(COc1ccc2cc(Br)ccc2c1)CN1CCN(c2ccccn2)CC1 (centres undefined)	m5-HT2A agonist 24.2 | OPRM1 ag inactive | HTR2A ag conf 107.8
O=C1NC[C@H](CCCCN2C[C@H](Cc3ccccc3)N(CCc3ccc(O)cc3)C(=O)C2=O)N(CCC2CCCCC2)C1=O	none (no result: MC4R antagonist, TMEM16A act, MC4R barr agon, MIN6 prolif, TMEM16A inh)
CC(NC(=O)c1nn(C)c(=O)c2ccccc12)c1ccc(F)cc1 (centres undefined)	m5-HT2A agonist 15 | OPRM1 ag inactive | HTR2A ag conf inactive
COc1ccc(NC(=O)N(C)C[C@H]2Oc3ncc(Br)cc3C(=O)N([C@H](C)CO)C[C@@H]2C)cc1	none (no result: TMEM16A act, MIN6 prolif, TMEM16A inh)
CCCCN(CC)C(=O)Cn1ncc2c1-c1cc(C)ccc1OC2	m5-HT2A agonist 16.5 | OPRM1 ag inactive | HTR2A ag conf inactive
CCCCCCCC[n+]1cccc(C(=O)N(CC)CC)c1	none
